Measurements reported in PubChem BioAssay AID743238 (Broad Institute, 2013).
About 200 (0.056%) of roughly 360,000 compounds were called active. Only a selection was taken, and actives are over-represented in it overall. A number with no mark means an inactive call.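 Rule for the calls: active = mean normalized replicate activation at least 10% and every replicate at or above 10%; inconclusive = only one of the two criteria met; inactive = mean below 10% and not all replicates reach 10%.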

assay: Xi reactivation inducers in mouse fibroblasts – imaging, XiGFP fibroblasts, GFP high-content imaging, set 2, primary screen (AID 743238); details: % GFP-positive cells imaging, 3 d, at 7.58 µM, active compounds read high, cells co-treated with 5-aza-dC sensitizer, scaled so ellipticine positive control = 100%;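 note: 0% = median of on-plate neutral control wells and 100% = ellipticine 6 µM median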
Outline: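 System: SV40-immortalized XiGFP fibroblast cells, line 68-5-11 / Incubation: 3-day compound exposure, then 15 min fixation at room temperature / Compound: single concentration per compound, delivered by pin transfer / Buffer or medium: DMEM plus 5-aza-dC sensitizer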

SMILES | activation
C[C@H](CO)N1C[C@H](C)[C@H](CN(C)C(=O)c2ccncc2)Oc2cc(C#CC3(O)CCCC3)ccc2S1(=O)=O | 0.469%
C[C@@H]1CCCCO[C@H](CN(C)S(C)(=O)=O)[C@@H](C)CN([C@@H](C)CO)C(=O)c2cc(NC(=O)CCC(F)(F)F)ccc2O1 | 0.0715%
Cc1noc(C)c1NC(=O)N[C@@H]1C=C[C@@H](CC(=O)Nc2ccccc2)O[C@H]1CO | 0.193%
Cc1ccccc1-c1ccc([C@H]2[C@@H](CO)N3C(=O)CN(C(=O)c4ccncc4)C[C@@H]23)cc1 | -0.015%
Cc1ccc(S(=O)(=O)Nc2ccc3c(c2)C(=O)N([C@@H](C)CO)C[C@H](C)[C@@H](CN(C)CC2CC2)O3)cc1 | -0.069%
CCN(CC)c1ccc([N+](=O)[O-])cc1C(=O)O | -0.147%
Cc1ccccc1CN(C)C[C@H]1OCc2cn(nn2)CCCC(=O)N([C@@H](C)CO)C[C@H]1C | 0.238%
O=C(c1cccc(F)c1)N1CC[C@@H]2[C@H](CO)Nc3ccc(C#Cc4ccccc4)cc3[C@@H]21 | 0.0425%
Cc1ccc(-c2ccc([C@H]3[C@H]4CN(S(=O)(=O)c5cccc(F)c5)CC(=O)N4[C@H]3CO)cc2)cc1 | 0.287%
O=C(C[C@@H]1C=C[C@H](NC(=O)C2CCC2)[C@@H](CO)O1)NCC1CC1 | 0.225%
Cc1noc(C)c1NC(=O)Nc1ccc2c(c1)C(=O)N([C@H](C)CO)C[C@@H](C)[C@H](CN(C)C(=O)Nc1cccc3ccccc13)OCCCC[C@@H](C)O2 | 0.305%
CCCC#Cc1ccc([C@H]2[C@H]3CN(C(=O)c4cccnc4)CC(=O)N3[C@H]2CO)cc1 | -0.0225%
C[C@H]1CN([C@@H](C)CO)C(=O)c2cc(Br)cnc2O[C@H]1CN(C)Cc1cccc(F)c1 | 0.497%
N#C/C(=C/c1ccc(N2CCCCC2)o1)C(=O)NCCc1c[nH]c2ccccc12 | 119% (active)
O=C(NC(Cc1ccc(O)cc1)C(=O)O)/C(=C/c1ccccc1)NC(=O)c1ccccc1 (stereo not given) | 0.249%
COc1ccc(NC(=O)N(C)C[C@@H]2OCCCC[C@H](C)Oc3ccc(NS(=O)(=O)c4c(C)noc4C)cc3C(=O)N([C@@H](C)CO)C[C@@H]2C)cc1 | 0.115%
COc1ccc(S(=O)(=O)Nc2ccc3c(c2)C(=O)N([C@@H](C)CO)C[C@H](C)[C@@H](CN(C)C(=O)c2ccccc2)OCCCC[C@H](C)O3)cc1 | 0.072%
C[C@@H]1CCCCO[C@H](CN(C)Cc2ccc3c(c2)OCO3)[C@H](C)CN([C@@H](C)CO)C(=O)c2cc(NS(=O)(=O)c3cccs3)ccc2O1 | -0.019%
COc1ccccc1NC(=O)N1CC(=O)N2[C@H](CO)[C@@H](c3ccc(C#Cc4ccc(F)cc4)cc3)[C@H]2C1 | -0.0395%
O=C(Nc1ccc(F)cc1)N1CC(=O)N2[C@H](CO)[C@H](c3ccc(C#Cc4ccccc4)cc3)[C@H]2C1 | 0.018%
CC(C)NC(=O)N1[C@H](C#N)[C@@H](c2ccc(-c3ccc(F)cc3)cc2)[C@H]1CO | 0.054%

SMILES | activation
CCN1/C(=C\c2ccc3ccccc3[n+]2CC)Sc2cc(C)ccc21 | 415% (active)
CO[C@H]1CN(C)C(=O)c2cc(NS(C)(=O)=O)ccc2OC[C@@H](C)N(C)C[C@@H]1C | -0.465%
C[C@@H]1CN([C@@H](C)CO)C(=O)c2cc(C#CC3CCCCC3)cnc2O[C@@H]1CN(C)Cc1cncnc1 | -1.05%
C[C@H](CO)N1C[C@H](C)[C@@H](CN(C)S(C)(=O)=O)Oc2ccc(NC(=O)Nc3ccc4c(c3)OCO4)cc2CC1=O | 0.005%
C/C=C/c1ccc2c(c1)O[C@H](CN(C)C(=O)Cc1cccnc1)[C@@H](C)CN([C@H](C)CO)S2(=O)=O | 0.77%
COc1ccccc1-c1ccc([C@H]2[C@@H](CO)N(CC3CC3)C23CN(S(C)(=O)=O)C3)cc1 | 0.04%
COc1ccc2c3c(n(C)c2c1)[C@H](CO)N(CC1CCOCC1)CC31CCN(C(C)=O)CC1 | 0.008%
CSc1nnc(SCc2nc3sc(C(=O)O)c(C)c3c(=O)[nH]2)s1 | 0.212%
COc1ccc(N2C(=O)C3CCCN3C2c2cccs2)cc1 (stereo not given) | -0.124%
OC[C@H]1[C@@H](c2ccc(C#Cc3ccccc3F)cc2)[C@H]2CN(CC3CCOCC3)CCCCN21 | -0.0285%
CCS(=O)(=O)N1[C@H](CO)[C@@H](c2ccccc2)C12CN(C(=O)c1ccccc1F)C2 | 0.139%
Cc1noc(C)c1NC(=O)Nc1ccc2c(c1)C(=O)N([C@H](C)CO)C[C@H](C)[C@H](CN(C)S(=O)(=O)c1cccs1)O2 | 0.0715%
O=C([C@@H]1[C@@H](CO)[C@@H]2Cn3c(ccc(C4=CCCC4)c3=O)[C@H]1N2C(=O)c1ccncc1)N1CCCCC1 | 0.116%
COc1ccc(S(=O)(=O)N(C)C[C@@H]2Oc3ccc(NC(=O)Cc4ccccc4)cc3CC(=O)N([C@@H](C)CO)C[C@H]2C)cc1 | -0.0685%
COc1ccc(NC(=O)Nc2ccc3c(c2)C(=O)N([C@@H](C)CO)C[C@@H](C)[C@@H](CN(C)C(=O)CCCN(C)C)OCCCC[C@@H](C)O3)cc1 | 0.0725%
C#Cc1cc(N2CCN(C(=O)c3ccoc3)CC2)n2nc(-c3cccc(Cl)c3)cc2n1 | 34% (active)
C[C@@H]1CCCCO[C@@H](CN(C)S(=O)(=O)c2cn(C)cn2)[C@@H](C)CN([C@@H](C)CO)C(=O)c2cc(NC(=O)Nc3ccc(C(F)(F)F)cc3)ccc2O1 | -0.98%
C[C@H](CO)N1C[C@H](C)[C@@H](CN(C)Cc2cccnc2)Oc2ncc(/C=C/c3ccccc3)cc2C1=O | -0.672%
CC=Cc1ccc2n(c1=O)C[C@@H]1[C@@H](CO)[C@H](C(=O)NC3CCCC3)[C@H]2N1C(=O)c1cnccn1 (mixture of isomers) | 0.002%
CCOC(=O)c1sc2nc(C)nc(SCC(N)=O)c2c1C | -0.02%
COc1ccc(S(=O)(=O)N(C)C[C@@H]2Oc3ccc(NC(=O)CCN4CCOCC4)cc3CC(=O)N([C@@H](C)CO)C[C@@H]2C)cc1 | -1.18%

SMILES | activation
COC(=O)C[C@H]1CC[C@@H](NC(=O)c2ccccc2)[C@@H](CO)O1 | -0.033%
COc1ccccc1C(=O)N/C(=C/c1ccc2c(c1)OCO2)C(=O)Nc1cccc(C(=O)O)c1 | 0.184%
CC(C)CC#Cc1cnc2c(c1)C(=O)N([C@H](C)CO)C[C@H](C)[C@H](CN(C)CC1CCOCC1)O2 | 0.516%
CNC[C@@H]1Oc2ccc(NC(=O)C3CCCCC3)cc2C(=O)N([C@@H](C)CO)C[C@H]1C | -1.11%
C[C@@H]1CCCCO[C@H](CN(C)Cc2ccncc2)[C@@H](C)CN([C@H](C)CO)C(=O)c2cc(NS(C)(=O)=O)ccc2O1 | -0.0215%
Cc1ccc(NC(=O)c2cc([N+](=O)[O-])ccc2Cl)c(O)c1 | 0.0305%
C[C@@H]1CN([C@H](C)CO)C(=O)Cc2cc(NC(=O)Nc3ccc4c(c3)OCO4)ccc2O[C@@H]1CN(C)C(=O)Nc1ccccc1 | -0.384%
CCCNC(=O)C[C@H]1C[C@@H]2c3cc(NC(=O)COC)ccc3O[C@@H]2[C@@H](CO)O1 | -0.017%
CCOC(=O)c1sc2nc(CSc3ccccc3)[nH]c(=O)c2c1C | 21.4% (active)
C[C@@H](NC(=O)C[C@@H]1C[C@@H]2c3cc(NC(=O)c4cccnc4)ccc3O[C@@H]2[C@H](CO)O1)c1ccccc1 | -0.0445%
CC(C)NC(=O)N(C)C[C@@H]1Oc2ncc(C#CC3CC3)cc2C(=O)N([C@@H](C)CO)C[C@H]1C | -0.634%
CO[C@@H]1CN(C)C(=O)c2cc(NC(=O)Nc3ccccc3F)ccc2OC[C@H](C)NC[C@H]1C | -0.018%
Cc1cccc(N2CCN(C(C)C(=O)N3CCc4ccccc43)CC2)c1C (stereo not given) | 0.0055%
CN1CCN(C(=O)C[C@H]2CC[C@H]3[C@@H](COC[C@H](O)CN3CC3CCCC3)O2)CC1 | 0.0235%
O=C(N[C@@H]1CC[C@H](CCn2cc(C3CC3)nn2)O[C@H]1CO)c1cccnc1 | -0.107%
O=C(NCc1ccc(F)cc1)[C@@H]1[C@@H](CO)[C@@H]2Cn3c(cccc3=O)[C@@H]2N1C(=O)c1cccnc1 | 0.173%
CC(=O)N(C)C[C@H]1Oc2ncc(C#Cc3ccc(F)cc3)cc2C(=O)N([C@H](C)CO)C[C@@H]1C | -1.15%
O=C(C[C@@H]1CC[C@H](NS(=O)(=O)c2ccc(F)cc2)[C@@H](CO)O1)NCc1ccccc1F | -0.283%
C[C@H](O)C#Cc1cnc2c(c1)C(=O)N([C@@H](C)CO)C[C@H](C)[C@@H](CN(C)C(=O)c1ccccc1)O2 | -0.975%
Cc1noc(C)c1NC(=O)N(C)C[C@@H]1Oc2c(NC(=O)C3CCCCC3)cccc2C(=O)N([C@H](C)CO)C[C@@H]1C | -0.974%
